Measurements as given in ChEMBL document CHEMBL5058577, “EUbOPEN Chemogenomics Library 2 (Multiplex)” (2022).

Test system: HEK-293T
Experiment: Multiplex assay against HEK293T
Format: toxicity, cell-based
Conditions: human
Method in brief: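 Per cents of healthy-nucleus cells form the tubulin, mitochondrial-mass and membrane-permeability phenotype values. Live cells were stained at seeding with Hoechst33342, BioTracker Green Microtubule Cytoskeleton Dye, MitoTracker Red and Annexin V Alexa Fluor 680. After compound addition they were imaged on a CQ1 microscope at 37°C and 5% CO2, and CellPathfinder machine-learning gating split them into Hoechst high-intensity objects or normal cells, normal cells into healthy, pyknosed or fragmented nuclei, and pyknosed cells into mitotic or apoptotic.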

[1] = 12 h, 1 µM, compound concentration 1 uM, replicate 1
[2] = 12 h, 1 µM, compound concentration 1 uM, replicate 2
[3] = 12 h, 10 µM, compound concentration 10 uM, replicate 1
[4] = 12 h, 10 µM, compound concentration 10 uM, replicate 2
[5] = 24 h, 1 µM, compound concentration 1 uM, replicate 1
[6] = 24 h, 1 µM, compound concentration 1 uM, replicate 2
[7] = 24 h, 10 µM, compound concentration 10 uM, replicate 1
[8] = 24 h, 10 µM, compound concentration 10 uM, replicate 2
[9] = 48 h, 1 µM, compound concentration 1 uM, replicate 1
[10] = 48 h, 1 µM, compound concentration 1 uM, replicate 2
[11] = 48 h, 10 µM, compound concentration 10 uM, replicate 1
[12] = 48 h, 10 µM, compound concentration 10 uM, replicate 2

Compound: CN1CCN(c2ccc(Nc3c4ccccc4nc4ccccc34)cc2)CC1.Cl.Cl.O
- Population Apoptotic (%) [1]: 42%
- Population Fragmented Nuclei (%) [1]: 7%
- Population Healthy Nuclei (%) [1]: 81%
- Population Hoechst High Intensity Objects (%) [1]: 3%
- Population Membrane Permeable-Phenotype (%) [1]: 0%
- Population Mitochondria Different-Phenotype (%) [1]: 50%
- Population Mitotic Cells (%) [1]: 57%
- Population Normal (%) [1]: 96%
- Population Pyknosed Nuclei (%) [1]: 11%
- Population Tubulin-Different-Phenotype (%) [1]: 28%
- Total Cell Count [1]: 411
- Population Apoptotic (%) [2]: 55%
- Population Fragmented Nuclei (%) [2]: 4%
- Population Healthy Nuclei (%) [2]: 90%
- Population Hoechst High Intensity Objects (%) [2]: 1%
- Population Mitochondria Different-Phenotype (%) [2]: 59%
- Population Mitotic Cells (%) [2]: 45%
- Population Normal (%) [2]: 98%
- Population Pyknosed Nuclei (%) [2]: 5%
- Population Tubulin-Different-Phenotype (%) [2]: 20%
- Total Cell Count [2]: 364
- Population Apoptotic (%) [3]: 100%
- Population Fragmented Nuclei (%) [3]: 24%
- Population Healthy Nuclei (%) [3]: 74%
- Population Hoechst High Intensity Objects (%) [3]: 1%
- Population Membrane Permeable-Phenotype (%) [3]: 0%
- Population Mitochondria Different-Phenotype (%) [3]: 99%
- Population Mitotic Cells (%) [3]: 0%
- Population Normal (%) [3]: 98%
- Population Pyknosed Nuclei (%) [3]: 1%
- Population Tubulin-Different-Phenotype (%) [3]: 97%
- Total Cell Count [3]: 234
- Population Fragmented Nuclei (%) [4]: 40%
- Population Healthy Nuclei (%) [4]: 58%
- Population Hoechst High Intensity Objects (%) [4]: 0%
- Population Mitochondria Different-Phenotype (%) [4]: 100%
- Population Normal (%) [4]: 99%
- Population Tubulin-Different-Phenotype (%) [4]: 92%
- Total Cell Count [4]: 194
- Population Apoptotic (%) [5]: 42%
- Population Fragmented Nuclei (%) [5]: 9%
- Population Healthy Nuclei (%) [5]: 84%
- Population Hoechst High Intensity Objects (%) [5]: 2%
- Population Membrane Permeable-Phenotype (%) [5]: 0%
- Population Mitochondria Different-Phenotype (%) [5]: 40%
- Population Mitotic Cells (%) [5]: 57%
- Population Normal (%) [5]: 97%
- Population Pyknosed Nuclei (%) [5]: 5%
- Population Tubulin-Different-Phenotype (%) [5]: 14%
- Total Cell Count [5]: 455
- Population Apoptotic (%) [6]: 46%
- Population Healthy Nuclei (%) [6]: 86%
- Population Hoechst High Intensity Objects (%) [6]: 0%
- Population Mitochondria Different-Phenotype (%) [6]: 44%
- Population Mitotic Cells (%) [6]: 53%
- Population Normal (%) [6]: 99%
- Population Pyknosed Nuclei (%) [6]: 4%
- Population Tubulin-Different-Phenotype (%) [6]: 12%
- Total Cell Count [6]: 362
- Population Apoptotic (%) [7]: 100%
- Population Fragmented Nuclei (%) [7]: 28%
- Population Healthy Nuclei (%) [7]: 69%
- Population Hoechst High Intensity Objects (%) [7]: 2%
- Population Membrane Permeable-Phenotype (%) [7]: 0%
- Population Mitochondria Different-Phenotype (%) [7]: 100%
- Population Mitotic Cells (%) [7]: 0%
- Population Normal (%) [7]: 97%
- Population Pyknosed Nuclei (%) [7]: 2%
- Population Tubulin-Different-Phenotype (%) [7]: 92%
- Total Cell Count [7]: 247
- Population Fragmented Nuclei (%) [8]: 45%
- Population Healthy Nuclei (%) [8]: 53%
- Population Hoechst High Intensity Objects (%) [8]: 0%
- Population Normal (%) [8]: 99%
- Population Pyknosed Nuclei (%) [8]: 0%
- Population Tubulin-Different-Phenotype (%) [8]: 91%
- Total Cell Count [8]: 206
- Population Apoptotic (%) [9]: 45%
- Population Fragmented Nuclei (%) [9]: 11%
- Population Healthy Nuclei (%) [9]: 82%
- Population Hoechst High Intensity Objects (%) [9]: 3%
- Population Membrane Permeable-Phenotype (%) [9]: 0%
- Population Mitochondria Different-Phenotype (%) [9]: 30%
- Population Mitotic Cells (%) [9]: 54%
- Population Normal (%) [9]: 96%
- Population Pyknosed Nuclei (%) [9]: 6%
- Population Tubulin-Different-Phenotype (%) [9]: 16%
- Total Cell Count [9]: 581
- Population Apoptotic (%) [10]: 60%
- Population Fragmented Nuclei (%) [10]: 10%
- Population Healthy Nuclei (%) [10]: 85%
- Population Hoechst High Intensity Objects (%) [10]: 1%
- Population Mitochondria Different-Phenotype (%) [10]: 36%
- Population Mitotic Cells (%) [10]: 40%
- Population Normal (%) [10]: 98%
- Population Pyknosed Nuclei (%) [10]: 3%
- Population Tubulin-Different-Phenotype (%) [10]: 12%
- Total Cell Count [10]: 411
- Population Apoptotic (%) [11]: 100%
- Population Fragmented Nuclei (%) [11]: 34%
- Population Healthy Nuclei (%) [11]: 56%
- Population Hoechst High Intensity Objects (%) [11]: 11%
- Population Membrane Permeable-Phenotype (%) [11]: 0%
- Population Mitochondria Different-Phenotype (%) [11]: 100%
- Population Mitotic Cells (%) [11]: 0%
- Population Normal (%) [11]: 88%
- Population Pyknosed Nuclei (%) [11]: 9%
- Population Tubulin-Different-Phenotype (%) [11]: 88%
- Total Cell Count [11]: 318
- Population Apoptotic (%) [12]: 66%
- Population Fragmented Nuclei (%) [12]: 52%
- Population Healthy Nuclei (%) [12]: 46%
- Population Hoechst High Intensity Objects (%) [12]: 5%
- Population Mitochondria Different-Phenotype (%) [12]: 99%
- Population Mitotic Cells (%) [12]: 33%
- Population Normal (%) [12]: 94%
- Population Pyknosed Nuclei (%) [12]: 1%
- Population Tubulin-Different-Phenotype (%) [12]: 89%
- Total Cell Count [12]: 272

Compound: COC(c1ccccc1)(c1ccccc1)[C@H](Oc1nc(C)cc(C)n1)C(=O)O [AMBRISENTAN]
- Population Apoptotic (%) [1]: 38%
- Population Fragmented Nuclei (%) [1]: 7%
- Population Healthy Nuclei (%) [1]: 75%
- Population Hoechst High Intensity Objects (%) [1]: 6%
- Population Membrane Permeable-Phenotype (%) [1]: 0%
- Population Mitochondria Different-Phenotype (%) [1]: 53%
- Population Mitotic Cells (%) [1]: 61%
- Population Normal (%) [1]: 93%
- Population Pyknosed Nuclei (%) [1]: 16%
- Population Tubulin-Different-Phenotype (%) [1]: 30%
- Total Cell Count [1]: 249
- Population Healthy Nuclei (%) [2]: 81%
- Population Hoechst High Intensity Objects (%) [2]: 11%
- Population Mitochondria Different-Phenotype (%) [2]: 63%
- Population Normal (%) [2]: 88%
- Population Pyknosed Nuclei (%) [2]: 10%
- Population Tubulin-Different-Phenotype (%) [2]: 23%
- Total Cell Count [2]: 326
- Population Apoptotic (%) [3]: 33%
- Population Fragmented Nuclei (%) [3]: 8%
- Population Healthy Nuclei (%) [3]: 76%
- Population Hoechst High Intensity Objects (%) [3]: 6%
- Population Membrane Permeable-Phenotype (%) [3]: 0%
- Population Mitochondria Different-Phenotype (%) [3]: 47%
- Population Mitotic Cells (%) [3]: 66%
- Population Normal (%) [3]: 93%
- Population Pyknosed Nuclei (%) [3]: 15%
- Population Tubulin-Different-Phenotype (%) [3]: 23%
- Total Cell Count [3]: 383
- Population Apoptotic (%) [4]: 56%
- Population Fragmented Nuclei (%) [4]: 5%
- Population Healthy Nuclei (%) [4]: 80%
- Population Hoechst High Intensity Objects (%) [4]: 13%
- Population Mitochondria Different-Phenotype (%) [4]: 57%
- Population Mitotic Cells (%) [4]: 43%
- Population Normal (%) [4]: 86%
- Population Pyknosed Nuclei (%) [4]: 14%
- Population Tubulin-Different-Phenotype (%) [4]: 18%
- Total Cell Count [4]: 262
- Population Apoptotic (%) [5]: 37%
- Population Fragmented Nuclei (%) [5]: 9%
- Population Healthy Nuclei (%) [5]: 76%
- Population Hoechst High Intensity Objects (%) [5]: 4%
- Population Membrane Permeable-Phenotype (%) [5]: 1%
- Population Mitochondria Different-Phenotype (%) [5]: 30%
- Population Mitotic Cells (%) [5]: 62%
- Population Normal (%) [5]: 95%
- Population Pyknosed Nuclei (%) [5]: 14%
- Population Tubulin-Different-Phenotype (%) [5]: 19%
- Total Cell Count [5]: 313
- Population Apoptotic (%) [6]: 43%
- Population Healthy Nuclei (%) [6]: 82%
- Population Hoechst High Intensity Objects (%) [6]: 7%
- Population Membrane Permeable-Phenotype (%) [6]: 0%
- Population Mitochondria Different-Phenotype (%) [6]: 39%
- Population Mitotic Cells (%) [6]: 56%
- Population Normal (%) [6]: 92%
- Population Pyknosed Nuclei (%) [6]: 8%
- Population Tubulin-Different-Phenotype (%) [6]: 16%
- Total Cell Count [6]: 404
- Population Apoptotic (%) [7]: 30%
- Population Fragmented Nuclei (%) [7]: 10%
- Population Healthy Nuclei (%) [7]: 73%
- Population Hoechst High Intensity Objects (%) [7]: 4%
- Population Membrane Permeable-Phenotype (%) [7]: 0%
- Population Mitochondria Different-Phenotype (%) [7]: 34%
- Population Mitotic Cells (%) [7]: 69%
- Population Normal (%) [7]: 95%
- Population Pyknosed Nuclei (%) [7]: 15%
- Population Tubulin-Different-Phenotype (%) [7]: 18%
- Total Cell Count [7]: 441
- Population Apoptotic (%) [8]: 44%
- Population Fragmented Nuclei (%) [8]: 8%
- Population Healthy Nuclei (%) [8]: 78%
- Population Hoechst High Intensity Objects (%) [8]: 12%
- Population Mitochondria Different-Phenotype (%) [8]: 41%
- Population Mitotic Cells (%) [8]: 55%
- Population Normal (%) [8]: 87%
- Population Pyknosed Nuclei (%) [8]: 12%
- Population Tubulin-Different-Phenotype (%) [8]: 17%
- Total Cell Count [8]: 318
- Population Apoptotic (%) [9]: 27%
- Population Fragmented Nuclei (%) [9]: 17%
- Population Healthy Nuclei (%) [9]: 72%
- Population Hoechst High Intensity Objects (%) [9]: 2%
- Population Membrane Permeable-Phenotype (%) [9]: 3%
- Population Mitochondria Different-Phenotype (%) [9]: 22%
- Population Mitotic Cells (%) [9]: 72%
- Population Normal (%) [9]: 97%
- Population Pyknosed Nuclei (%) [9]: 10%
- Population Tubulin-Different-Phenotype (%) [9]: 13%
- Total Cell Count [9]: 600
- Population Apoptotic (%) [10]: 40%
- Population Fragmented Nuclei (%) [10]: 12%
- Population Healthy Nuclei (%) [10]: 80%
- Population Hoechst High Intensity Objects (%) [10]: 3%
- Population Membrane Permeable-Phenotype (%) [10]: 0%
- Population Mitochondria Different-Phenotype (%) [10]: 23%
- Population Mitotic Cells (%) [10]: 59%
- Population Normal (%) [10]: 96%
- Population Pyknosed Nuclei (%) [10]: 7%
- Population Tubulin-Different-Phenotype (%) [10]: 10%
- Total Cell Count [10]: 605
- Population Apoptotic (%) [11]: 26%
- Population Fragmented Nuclei (%) [11]: 14%
- Population Healthy Nuclei (%) [11]: 77%
- Population Hoechst High Intensity Objects (%) [11]: 2%
- Population Membrane Permeable-Phenotype (%) [11]: 1%
- Population Mitochondria Different-Phenotype (%) [11]: 18%
- Population Mitotic Cells (%) [11]: 73%
- Population Normal (%) [11]: 97%
- Population Pyknosed Nuclei (%) [11]: 8%
- Population Tubulin-Different-Phenotype (%) [11]: 13%
- Total Cell Count [11]: 711
- Population Apoptotic (%) [12]: 53%
- Population Healthy Nuclei (%) [12]: 79%
- Population Hoechst High Intensity Objects (%) [12]: 7%
- Population Membrane Permeable-Phenotype (%) [12]: 0%
- Population Mitochondria Different-Phenotype (%) [12]: 27%
- Population Mitotic Cells (%) [12]: 46%
- Population Normal (%) [12]: 92%
- Population Pyknosed Nuclei (%) [12]: 5%
- Population Tubulin-Different-Phenotype (%) [12]: 15%
- Total Cell Count [12]: 480
